A selection: hits, their analogues and other compounds. The true share with any hit is near 1.8%.
Ecoli rRNA inh: selective bacterial rRNA inhibition in E. coli | E. coli WT GFP vs humanized-ribosome RFP mutants, fluorescence, 24 h; stronger effect = lower value; DMSO median 0, no signal -100 | GFP signal change (wild-type ribosome), % (no concentration beside the values) | 350,000 tested, 1.6% active | AID 720706;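 active = significant combined selectivity score with lowered wild-type GFP, culture density cut under 30%, mutant RFP and density less affected; inactive = any of these conditions unmet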
DAGLB inhibitor: blocks human DAGLB lipase activity; 340,000 tested, 0.059% active; AID 504411; Q8NCG7; HEK293T DAGLB membrane lysate, EnzChek fluorogenic substrate; inhibition, % at 5.17 µM; in the data active = inhibition above about 34%;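 also: 0% = enzyme with vehicle and 100% = wells lacking enzyme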
Target sequence (Q8NCG7 whole entry, looked up): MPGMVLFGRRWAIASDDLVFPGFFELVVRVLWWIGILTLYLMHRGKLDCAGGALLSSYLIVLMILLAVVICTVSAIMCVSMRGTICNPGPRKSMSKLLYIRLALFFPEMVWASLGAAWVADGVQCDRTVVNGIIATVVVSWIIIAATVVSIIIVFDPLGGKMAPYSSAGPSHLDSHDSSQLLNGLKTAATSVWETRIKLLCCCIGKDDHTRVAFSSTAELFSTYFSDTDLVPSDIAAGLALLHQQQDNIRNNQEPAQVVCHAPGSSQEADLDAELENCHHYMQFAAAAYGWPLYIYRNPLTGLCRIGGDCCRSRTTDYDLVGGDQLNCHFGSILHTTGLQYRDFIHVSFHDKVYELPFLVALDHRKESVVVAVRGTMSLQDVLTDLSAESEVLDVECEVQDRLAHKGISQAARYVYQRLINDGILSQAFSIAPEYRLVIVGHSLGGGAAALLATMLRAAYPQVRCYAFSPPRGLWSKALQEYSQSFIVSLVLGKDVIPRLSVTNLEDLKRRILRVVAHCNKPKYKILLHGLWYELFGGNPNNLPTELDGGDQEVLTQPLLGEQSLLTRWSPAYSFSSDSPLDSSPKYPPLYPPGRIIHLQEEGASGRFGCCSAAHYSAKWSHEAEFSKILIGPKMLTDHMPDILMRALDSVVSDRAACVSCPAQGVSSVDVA
SKN-1 block: C. elegans SKN-1 inhibition; C. elegans VP596 Pgst-4::GFP/RFP ratio, acrylamide-induced, 24 h; inhibition, % at 21.8 µM; 360,000 tested, 0.49% active; AID 624304;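 active = interference check ratio from 0.5 to 1.5 plus GFP to RFP signal ratio inhibition reaching or exceeding a fixed threshold, cut at about 30% in these data, passing the limit was not always enough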
Cneo AK release: Cryptococcus neoformans lysis via adenylate kinase release; C. neoformans lysis, adenylate kinase release luminescence, 4 h; normalised: neutral wells 0, clomiphene wells 100; lysis activity, % at 15 µM; 360,000 tested, 0.2% active; AID 651654;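 active = mean lysis activity across replicates of at least 80%, whatever share of replicates individually reach that level; inactive = mean lysis activity below 80%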
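Signal: Adenylate kinase release luminescence | Assay system: Log-phase Cryptococcus neoformans yeast cells | Input: Cells at 5 × 10^6 per mL | Buffer or medium: Fresh YPD growth medium | Compound: Single dose | Schedule: Static 4 h at 37 °C with compound, 1 h detection | Controls: Clomiphene | Read-out: Luminescence rise reflecting yeast cell lysis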
iPSC survival up: hiPSC single-cell survival enhancement | 360,000 tested, 0.044% active | ATPlite luminescence; 100% = ROCK inhibitor wells, 0% = DMSO | survival enhancement, % at 20 µM; in the data active = survival enhancement above about 18%;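 also: cells exposed to compounds for 16 hours before the ATP read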
MT1-MMP act inh: inhibitors of human MT1-MMP activation; HT1080 RFP-PRO-GFP cells, GFP/RFP ratio fluorescence, overnight; percent of plate control window, DMSO zero; GFP/RFP ratio change, % at 20 µM; 360,000 tested, 0.061% active; AID 651647;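 active = GFP/RFP ratio change of at least 30% with cell ATP level not reduced by more than half and red fluorescence within 50% of control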
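system = RFP-PRO-GFP reporter HT1080 cells | dosing = 20 µM single dose, 1% DMSO | timing = overnight cell settling, then overnight compound exposure, 37 °C, 5% CO2 | read-out basis = GFP/RFP fluorescence ratio | controls = DMSO and RFP-L50D-GFP cell wells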
DAGLB inh conf: DAGLB (human) inhibition, confirmation screen | shares compounds with DAGLB inhibitor | HEK293T DAGLB membrane lysate, EnzChek fluorogenic substrate | inhibition, % at 5.17 µM | 190 tested, 73% active;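 active = mean inhibition over triplicate wells above a set limit taken from the primary lipase screen, cut at about 34% in these data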;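 also: 0% = DAGLB with DMSO and 100% = wells lacking DAGLB enzyme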
MT1-MMP act val: validation of inhibitors of human MT1-MMP activation; shares compounds with MT1-MMP act inh; HT1080 RFP-PRO-GFP cells, GFP and RFP fluorescence ratio, overnight; inhibition, % at 20 µM; 200 tested, 10% active;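 active = inhibition of at least 50% in the primary cell screen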
AID977621: growth inhibition of wild-type GFP E. coli, dose response, H69 mutant RFP, cherry-pick; shares compounds with Ecoli rRNA inh; E. coli wild-type GFP strain growth, fluorescence, 24 h; activity change, negative = inhibition at 50 µM; 1,900 tested, under 10 active;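 active = Wild-type ribosome reporter drop at least double the humanized mutant ribosome reporter drop, growth loss under a set limit; inconclusive = no clear call, values can overlap the other calls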;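 also: wild-type GFP and H69 mutant RFP strains grown together 50/50 in each well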
AID977628: growth of wild-type and h24-humanized E. coli strains – h24 mutant RFP vs wild-type GFP, cherry-pick, dose response; shares compounds with Ecoli rRNA inh; E. coli WT GFP strain growth, fluorescence, 24 h; activity change, negative = inhibition at 50 µM; 1,900 tested, under 10 active;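 active = compound lowering the normal-ribosome reporter at least twice as much as the humanized-ribosome reporter, growth loss under a set limit; inconclusive = no clear call, values can overlap the other calls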;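 also: wild-type GFP and h24 humanized RFP strains co-cultured 1 to 1 per well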
The depositor's hits bear a star; ? = inconclusive; / = no result shown.

SMILES	Ecoli rRNA inh	DAGLB inhibitor	SKN-1 block	Cneo AK release	iPSC survival up	MT1-MMP act inh	others
O=C(C1CC1)N1C[C@@H]2N[C@H](C1)[C@@H]2c1ccc(-c2ccncc2)cc1	8	/	/	/	/	/
Clc1ccccc1CN1CCN(c2ccccc2Cl)CC1	-42*	-7	4	/	0	4
C=CCN1[C@@H]2CN(C(C)=O)C[C@H]1C2c1ccc(Br)cc1 (some centres undefined)	-3	/	/	/	/	/
COP(=O)(C#Cc1ccccc1)C(O)c1ccc(Br)cc1 (centres undefined)	-30*	-2	-9	/	0	-1
Cn1cccc1/C=C1/C(=O)NC(=S)N(Cc2ccc(F)cc2)C1=O	0	26	-1	-1	-1	39*	MT1-MMP act val=35
CCCNC(=O)[C@H]1[C@H](CO)[C@H]2Cn3c(cccc3=O)[C@H]2N1CC	0	/	/	/	/	/
CC(C)NC(=O)N1C[C@@H]2C(c3ccccc3)[C@H](C1)N2C (some centres undefined)	-2	/	/	/	/	/
Cc1ccc(-c2cc(-c3ccc(C)cc3)[n+](-c3ccc(C(=O)[O-])cc3)c(-c3ccc(C)cc3)c2)cc1	-21*	5	-10	0	2	1	AID977628=?
CCCN1[C@@H]2Cn3c(ccc(-c4ccc(F)cc4)c3=O)[C@H]1[C@@H](C(=O)OC)[C@@H]2CO	3	/	/	0	/	/
Cc1cc(N(CCCl)CCCl)ccc1C=Cc1ccncn1	10	-19	42*	5	6	-107
COc1ccc(OC)c(C(c2c(O)c3ccccc3oc2=O)c2c(C)n(C)n(-c3ccccc3)c2=O)c1 (centres undefined)	-3	-1	-15	-1	0	-2
CSc1ncc(CN2CCCC(C(=O)c3cccc(Cl)c3)C2)cn1 (centres undefined)	-21*	-2	3	0	0	-2	AID977621=-2.3;AID977628=-7.6
COC(=O)C1=C(c2ccc(OC)c(OC)c2)C[C@@H]2CC[C@H]1N2C(=O)N1CCCC1	10	1	24	28	1	34*	MT1-MMP act val=3
COc1cc(/C=N/NP(=S)(c2ccccc2)c2ccccc2)ccc1O	/	1	17	-5	-1	0
O=C1NC(=O)C2(Cc3cc([N+](=O)[O-])ccc3N3CCN(C(=O)c4ccccc4)CC32)C(=O)N1 (centres undefined)	-29*	2	25	-2	3	4
CN1C(=O)N(C)C(=O)C2(Cc3cc([N+](=O)[O-])ccc3N3CCN(C(=O)c4ccccc4)CC32)C1=O (centres undefined)	-12	0	5	1	2	0
Cc1ccc(N=Cc2c(O)n(-c3ccc(C)cc3)c(=O)[nH]c2=O)cc1	11	-2	25	1	5	-1
O=C(c1ccc(Cl)cc1)C1CCCN(Cc2cccc3cnccc23)C1 (centres undefined)	-25*	-4	-1	-2	1	3	AID977628=?
CNC(=O)Oc1ccc(-c2cn3cc(Cl)ccc3n2)cc1	/	-1	17	/	-3	3
O=c1[nH]c(CN2CC=C(c3ccccc3)CC2)nc2cc(C(F)(F)F)ccc12	/	4	-13	88*	-1	-9
COc1ccc(OC(=O)N(C)C[C@H]2OCc3ccccc3-c3c(n(C)c4ccccc34)C(=O)N([C@H](C)CO)C[C@@H]2C)cc1	0	/	/	/	/	/
Cc1nc2ccc(Br)cc2c(=O)n1-c1ccc([N+](=O)[O-])c(C(F)(F)F)c1	-19*	-1	3	-17	0	3	AID977621=-10;AID977628=-7.7
N#CC1=C(N)Oc2c(c(=O)oc3ccccc23)C1c1ccc([N+](=O)[O-])o1 (centres undefined)	14	5	10	/	1	-8
O=C(Cc1ccccn1)N1CCCCN2[C@@H](CO)[C@@H](c3ccc(-c4ccccc4)cc3)[C@@H]2C1	3	/	/	-1	/	/
Cc1ccc(NP(=O)(Oc2ccccc2F)Oc2ccccc2F)cc1	/	-3	5	3	0	3
SMILES	Ecoli rRNA inh	DAGLB inhibitor	SKN-1 block	Cneo AK release	iPSC survival up	MT1-MMP act inh	others
CC(C)(C)n1nnnc1C(C1CC1)N1CCC2(CC1)C(=O)NCN2c1ccccc1 (centres undefined)	-16*	/	7	2	0	7
CCOP(=O)(C#Cc1ccccc1)C(O)c1ccc(Br)cc1 (centres undefined)	-48	-2	-2	/	1	0
C=CCN1[C@@H]2CN(CC(F)(F)F)C[C@H]1C2c1ccc(Br)cc1 (some centres undefined)	-5	/	/	/	/	/
OC[C@@H]1Nc2ccc(C#Cc3cccnc3)cc2[C@@H]2NCC[C@H]12	5	/	/	/	/	/
COC(=O)[C@@H]1[C@@H](CO)[C@@H]2Cn3c(ccc(C4=CCCCC4)c3=O)[C@H]1N2CC1CCCCC1	-27	/	/	/	/	/
NP(=O)(OCCCc1ccccc1)Oc1ccc(Cl)cc1 (centres undefined)	-3	35*	-33	-5	-1	3	DAGLB inh conf=35*
COC(=O)C1=C(c2ccc3ccccc3c2)C[C@@H]2CC[C@H]1N2C	-2	3	-4	7	-3	-1
O=C1CNC[C@@H]2[C@H](c3ccc(Br)cc3)[C@H](CO)N12	-4	/	/	/	/	/
COC(=O)[C@@H]1[C@@H](CO)[C@@H]2Cn3c(ccc(-c4ccncc4)c3=O)[C@H]1N2CCc1ccccc1	1	/	/	-5	/	/
O=c1[nH]c(=S)n(C2CC2)c(O)c1/C=N/Nc1ccccc1	/	7	-1	5	0	61*	MT1-MMP act val=4
O=C(Nc1ccc(Cl)cc1)OC1CN2CCC1CC2 (centres undefined)	/	0	6	/	0	0
O=C(Nc1cccc(Cl)c1)OC1CN2CCC1CC2 (centres undefined)	-39*	-6	-12	/	0	-4
